According to ChEMBL document CHEMBL1124828, “Synthesis and antiviral and cytotoxic activity of iodohydrin and iodomethoxy derivatives of 5-vinyl-2'-deoxyuridines, 2'-fluoro-2'-deoxyuridine, and uridine” (J Med Chem, 1990):
Values after ≈ are worked out from the molar mass of the structure shown. Active and inactive are the calls of the source. The rule behind the calls is not given here.

Assays:
Mus musculus = species on record: Mus musculus; assay: Percent survival of L1210 cells in suspension was determined after a dose of 10 ug/mL in mouse; assay type: functional
Procedure, shortened: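 L1210 suspension cultures in Fischer's medium with 10% heat-inactivated horse serum, 37 °C, 5% CO2. Compound was added from ethanol, water or ethanol/water at final 50, 10 or 1 μg/mL. Cells were counted by Coulter counter after 48 h. % survival = (T48−T0)/(C48−C0)×100 versus untreated controls, given as mean ± SD (n = 3).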

Vero [1] = assay: Dose to inhibit plaque formation in vero cells infected with herpes simplex virus type-1 (HSV-1,strainJLJ) was determined; assay type: functional; settings: Chlorocebus sabaeus, read-out: ID50 (the source's name)
Procedure, shortened: (§1)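 HSV-1 plaque-reduction assay in Vero cell monolayers. After 1-h virus adsorption at 37 °C, cells were overlaid with 1% agarose in E-MEM with 2% FBS containing the compound at 0.1, 1.0 and 10 μg/mL. Neutral red staining followed 4 days at 37 °C in 5% CO2, then plaques were counted. ID50 is the concentration cutting plaque number by 50%. The experiment was run once.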

L1210 [2] = assay: In vitro cytotoxicity was determined against L1210 leukemia cell from mouse.; assay type: functional; settings: read-out: ED50 (the source's name)
Procedure, shortened: (§2)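 Mouse L1210 cells were grown in suspension in Fischer's medium with 10% heat-inactivated horse serum at 37 °C, 5% CO2, seeded at 10⁵ cells/mL. Compound was added from ethanol, water or ethanol/water at final 50, 25, 10, 5.0, 2.5 and 1 μg/mL. Cells were counted by Coulter counter at 48 h, in triplicate. % survival = (T48−T0)/(C48−C0)×100; ED50 is the 50% survival reduction.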

P388 [3] = assay: In vivo cytotoxicity was determined against P388 mouse leukemia cells expressed as % treated/control; assay type: functional
Procedure, shortened: (§3)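 B6D2F1 mice, six per group, were implanted ip with 10⁶ P388 leukemia cells in 0.2 mL saline on day 0. Compound in saline/ethanol (6:1) was given ip at 20 mg/kg on days 1–5. Mice were followed until death. Mean survival time was compared with saline-treated controls and expressed as % T/C.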

[4] = Inhibition constant was determined for the facilitated transport of [[…]]-thymidine by murine erythrocyte NBMPR-sensitive nucleoside transporter.; assay type: functional, Mus musculus
Procedure, shortened: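 Murine erythrocytes; facilitated uptake of [3H]thymidine through the NBMPR-sensitive nucleoside transporter. Extracellular [3H]thymidine sampled at various times after exposure and counted by liquid scintillation. Ki taken as the inhibition constant for this transport. Values are generally the mean of two determinations (range), with some n = 1 and the 2'-deoxyuridine reference n = 3.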

Vero [5] = assay: Dose to inhibit plaque formation in vero cells infected with herpes simplex virus type-1 (HSV-1,strainJLJ) was determined relative to acyclovir; value ranges from 0.1-1.0 ug/mL; assay type: functional; settings: Chlorocebus sabaeus, read-out: ID50 (the source's name)
L1210 [6] = assay: Tested for cytotoxicity against murine L1210 cells in vitro; weak cytotoxicity; assay type: functional, cell-based; settings: Mus musculus
P388 [7] = assay: In vivo cytotoxicity was determined against P388 mouse leukemia cells, (% treated / control) at 20 mg/kg (ip) administration; assay type: functional; procedure, shortened: as §3
L1210 [8] = assay: In vitro cytotoxicity was determined against L1210 leukemia cells from mouse; assay type: functional; settings: read-out: ED50 (the source's name); procedure, shortened: as §2
Vero [9] = assay: Dose to inhibit plaque formation in vero cells infected with herpes simplex virus type 1 (HSV-1,strainJLJ) was determined; assay type: functional; settings: Chlorocebus sabaeus, read-out: ID50 (the source's name); procedure, shortened: as §1
Human alphaherpesvirus 1 = assay: Tested for in vitro anti-HSV-1 activity; active; assay type: functional, organism-based

Compound | Survival (Mus musculus) [%] | IC50 (Vero [1]) [µg/mL] | Ki [4] [µM] | other results
COC(CI)c1cn(C2O[C@H](CO)[C@@H](O)[C@H]2O)c(=O)[nH]c1=O (some centres not stated) | 108 | > 100 |  | 
COC(CI)c1cn([C@@H]2O[C@H](CO)[C@@H](O)[C@H]2F)c(=O)[nH]c1=O (some centres not stated) | 97 | > 100 |  | 
O=c1[nH]c(=O)n([C@@H]2O[C@H](CO)[C@@H](O)[C@H]2F)cc1C(O)CI (some centres not stated) | 93 | > 100 |  | 
O=c1[nH]c(=O)n(C2CC(O)C(CO)O2)cc1C(O)C(I)I (configuration not stated) | 2 | > 10 | 220 | EC50 (L1210 [2]): 0.77 µg/mL (≈ 1.47 µM); T/C (P388 [3]): 112%
O=c1[nH]c(=O)n([C@H]2C[C@H](O)[C@@H](CO)O2)cc1C(O)CBr (some centres not stated) |  |  |  | IC50 (Vero [5]): 1 µg/mL (≈ 2.85 µM); Cyotoxicity (L1210 [6]): weak cytotoxicity
COCC(O)c1cn([C@H]2C[C@H](O)[C@@H](CO)O2)c(=O)[nH]c1=O (some centres not stated) | 37 | > 10 | 610 | EC50 (L1210 [2]): 12 µg/mL (≈ 39.7 µM); T/C (P388 [3]): 103%
COC(CI)c1cn([C@H]2C[C@H](O)[C@@H](CO)O2)c(=O)[nH]c1=O (some centres not stated) | 42 | 0.1 (≈ 0.243 µM) | 35 | EC50 (L1210 [2]): 6 µg/mL (≈ 14.6 µM); T/C (P388 [3]): 114%
O=c1[nH]cc(F)c(=O)[nH]1 [FLUOROURACIL] |  |  |  | T/C (P388 [7]): >135%
C=Cc1cn([C@@H]2O[C@H](CO)[C@@H](O)[C@H]2F)c(=O)[nH]c1=O | 87 | 0.1 (≈ 0.367 µM) |  | 
O=c1nc2c(cn1[C@H]1C[C@H](O)[C@@H](CO)O1)C(O)CO2 (some centres not stated) | 103 | > 100 | 8000 | 
N[C@@H](Cc1ccc(N(CCCl)CCCl)cc1)C(=O)O [MELPHALAN] |  |  |  | EC50 (L1210 [8]): 0.15 µg/mL (≈ 0.491 µM)
O=c1ccn([C@H]2C[C@H](O)[C@@H](CO)O2)c(=O)[nH]1 [DEOXYURIDINE] |  |  | 125 | 
O=c1[nH]c(=O)n([C@H]2C[C@H](O)[C@@H](CO)O2)cc1C(O)CCl (some centres not stated) |  |  |  | IC50 (Vero [5]): 1 µg/mL (≈ 3.26 µM); Cyotoxicity (L1210 [6]): weak cytotoxicity
COC(CBr)c1cn([C@H]2C[C@H](O)[C@@H](CO)O2)c(=O)[nH]c1=O (some centres not stated) |  |  |  | IC50 (Vero [5]): 1 µg/mL (≈ 2.74 µM); Cyotoxicity (L1210 [6]): weak cytotoxicity
Nc1nc2c(ncn2COCCO)c(=O)[nH]1 [ACYCLOVIR] |  |  |  | IC50 (Vero [9]): 0.01 µg/mL (≈ 0.0444 µM)
O=c1[nH]c(=O)n([C@H]2C[C@H](O)[C@@H](CO)O2)cc1CCCl |  |  |  | Activity (Human alphaherpesvirus 1): Active
O=c1[nH]c(=O)n([C@H]2C[C@H](O)[C@@H](CO)O2)cc1C(O)CI (some centres not stated) | 52 | > 10 | 155 | EC50 (L1210 [2]): 10.5 µg/mL (≈ 26.4 µM); T/C (P388 [3]): 98%
O=c1[nH]c(=O)n(C2O[C@H](CO)[C@@H](O)[C@H]2O)cc1C(O)CI (some centres not stated) | 87 | > 100 |  | 
O=c1[nH]c(=O)n([C@H]2C[C@H](O)[C@@H](CO)O2)cc1/C=C/I |  | < 0.1 | 25 | 
O=c1[nH]c(=O)n([C@H]2C[C@H](O)[C@@H](CO)O2)cc1/C=C/Br |  |  |  | Activity (Human alphaherpesvirus 1): Active
